Experimental data taken from ChEMBL document CHEMBL1938251, “Synthesis and evaluation of potent and selective human V1a receptor antagonists as potential ligands for PET or SPECT imaging” (Bioorg Med Chem, 2012).

What was measured:
[1] = Permeability of the compound at 25 ug/ml after 18 hrs by PAMPA-BBB assay
Vasopressin V2 receptor = Vasopressin V2 receptor (Homo sapiens, UniProt P30518); assay: Binding affinity to human vasopressin V2 receptor
Vasopressin V1b receptor = target: T1, Vasopressin V1b receptor (Homo sapiens, UniProt P47901); assay: Binding affinity to human V1b receptor
T1 sequence (P47901 whole entry): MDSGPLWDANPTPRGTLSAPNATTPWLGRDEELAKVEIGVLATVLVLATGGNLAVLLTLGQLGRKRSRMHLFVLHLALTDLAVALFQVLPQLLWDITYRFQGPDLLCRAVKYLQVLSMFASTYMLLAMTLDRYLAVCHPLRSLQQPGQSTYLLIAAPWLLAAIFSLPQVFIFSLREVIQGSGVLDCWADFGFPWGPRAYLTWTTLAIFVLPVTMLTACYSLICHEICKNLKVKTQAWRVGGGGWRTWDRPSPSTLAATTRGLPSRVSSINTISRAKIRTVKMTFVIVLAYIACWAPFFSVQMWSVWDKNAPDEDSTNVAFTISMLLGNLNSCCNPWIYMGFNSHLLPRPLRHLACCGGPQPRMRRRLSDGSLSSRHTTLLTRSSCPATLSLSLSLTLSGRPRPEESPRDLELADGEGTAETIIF

Vasopressin V1a receptor = Vasopressin V1a receptor (Homo sapiens, UniProt P37288); assay: Displacement of [3H]arginine-vasopressin from human Vasopressin V1a receptor after 30 mins by liquid scintillation counter
[2] = Permeability of the compound at 5 mg/ml after 18 hrs by PAMPA-BBB assay; assay type: ADME; settings: in the assay text read “25 ug/ml” for “5 mg/ml”
How it was run: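 PAMPA-BBB: DMSO stocks (5 mg/mL) diluted 200-fold into universal buffer pH 7.4, giving 25 μg/mL in the donor wells. The filter membrane was coated with porcine brain lipid in dodecane (20 mg/mL), with buffer pH 7.4 as acceptor. Plates stood undisturbed at room temperature for 18 h. Verapamil and theophylline served as high- and low-permeability standards. Pe was calculated by the Faller equation.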

Sequence of Vasopressin V2 receptor (P30518 whole entry): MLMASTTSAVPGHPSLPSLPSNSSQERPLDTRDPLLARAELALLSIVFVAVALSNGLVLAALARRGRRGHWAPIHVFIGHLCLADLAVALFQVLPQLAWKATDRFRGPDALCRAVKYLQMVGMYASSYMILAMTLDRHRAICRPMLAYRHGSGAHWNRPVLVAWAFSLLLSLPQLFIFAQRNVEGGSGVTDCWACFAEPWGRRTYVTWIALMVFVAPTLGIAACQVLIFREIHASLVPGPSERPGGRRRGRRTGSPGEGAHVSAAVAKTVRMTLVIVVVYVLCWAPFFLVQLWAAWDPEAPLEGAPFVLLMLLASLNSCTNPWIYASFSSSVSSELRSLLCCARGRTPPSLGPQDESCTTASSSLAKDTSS
Sequence of Vasopressin V1a receptor (P37288 whole entry): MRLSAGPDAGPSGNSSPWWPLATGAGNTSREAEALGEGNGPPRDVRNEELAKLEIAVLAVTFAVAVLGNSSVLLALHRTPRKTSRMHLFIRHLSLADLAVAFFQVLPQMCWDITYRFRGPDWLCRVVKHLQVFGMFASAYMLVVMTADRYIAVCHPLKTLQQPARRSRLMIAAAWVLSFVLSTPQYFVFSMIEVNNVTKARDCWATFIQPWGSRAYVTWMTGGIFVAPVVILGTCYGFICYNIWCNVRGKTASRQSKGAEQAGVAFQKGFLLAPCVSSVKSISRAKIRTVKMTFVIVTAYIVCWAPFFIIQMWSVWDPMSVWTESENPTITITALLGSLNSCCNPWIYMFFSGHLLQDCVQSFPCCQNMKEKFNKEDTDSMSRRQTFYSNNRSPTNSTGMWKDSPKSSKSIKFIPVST

Row | permeability [1] | Ki (Vasopressin V2 receptor) | Ki (Vasopressin V1b receptor) | Ki (Vasopressin V1a receptor) | permeability [2] | Compound
1 | 5.3 ×10⁻⁶ cm/s | > 10000 nM | 1150 nM | 0.61 nM |  | C[C@@H](NC(=O)[C@@H](CC(=O)N1CCC(N2CCCCC2)CC1)N1C(=O)[C@@H](N2C(=O)OC[C@@H]2c2ccccc2)[C@H]1/C=C/c1cccc(F)c1)c1ccccc1
2 |  | > 1000 nM | > 1000 nM |  | 2.2 ×10⁻⁶ cm/s | C[C@@H](NC(=O)[C@@H](CC(=O)N1CCC(N2CCCCC2)CC1)N1C(=O)[C@@H](N2C(=O)OC[C@@H]2c2ccccc2)[C@H]1/C=C/c1cccc(I)c1)c1ccccc1
3 | 4.5 ×10⁻⁶ cm/s | > 10000 nM | 1300 nM | 0.63 nM |  | Cc1cccc(/C=C/[C@@H]2[C@H](N3C(=O)OC[C@@H]3c3ccccc3)C(=O)N2[C@H](CC(=O)N2CCC(N3CCCCC3)CC2)C(=O)N[C@H](C)c2ccccc2)c1
